# From ChEMBL document CHEMBL4177546, “Development of a Selective Inhibitor of Protein Arginine Deiminase 2” (J Med Chem, 2017)
# Experiments:
# Homo sapiens [1] = species: Homo sapiens; assay: Selectivity ratio of Kinact/Ki for recombinant human PAD2 expressed in Escherichia coli BL21(DE3)pLysS cells to Kinact/Ki for recombinant full length N-terminal GST-tagged human PAD4 expressed in Escherichia coli Rosetta cells
# How it was run: (§1)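 Enzyme at 2.0 μM (PAD1, PAD2, PAD4) or 5.0 μM (PAD3) incubated at 37 °C with various inhibitor concentrations in 50 mM HEPES, 10 mM CaCl₂, 2 mM DTT, pH 7.6. Timed aliquots moved into substrate mix: 10 mM BAEE, or 10 mM BAA for PAD3. […] Selectivity ratios taken from these values.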
# Homo sapiens [2] = species: Homo sapiens; assay: Selectivity ratio of Kinact/Ki for recombinant human PAD2 expressed in Escherichia coli BL21(DE3)pLysS cells to Kinact/Ki for recombinant His6-tagged PAD1 (unknown origin); how it was run: as §1
# Homo sapiens [3] = species: Homo sapiens; assay: Selectivity ratio of Kinact/Ki for recombinant human PAD2 expressed in Escherichia coli BL21(DE3)pLysS to Kinact/Ki for recombinant His6-tagged PAD3 (unknown origin); how it was run: as §1
# Homo sapiens [4] = species: Homo sapiens; assay: Selectivity ratio of Kinact/Ki for recombinant His6-tagged PAD1 (unknown origin) to Kinact/Ki for recombinant His6-tagged PAD3 (unknown origin); how it was run: as §1
# Homo sapiens [5] = species: Homo sapiens; assay: Selectivity ratio of Kinact/Ki for recombinant full length N-terminal GST-tagged human PAD4 expressed in Escherichia coli Rosetta to Kinact/Ki for recombinant His6-tagged PAD3 (unknown origin); how it was run: as §1
# Homo sapiens [6] = species: Homo sapiens; assay: Selectivity ratio of Kinact/Ki for recombinant His6-tagged PAD3 (unknown origin) to Kinact/Ki for recombinant full length N-terminal GST-tagged human PAD4 expressed in Escherichia coli Rosetta cells; how it was run: as §1
# Homo sapiens [7] = species: Homo sapiens; assay: Selectivity ratio of Kinact/Ki for recombinant His6-tagged PAD1 (unknown origin) to Kinact/Ki for recombinant full length N-terminal GST-tagged human PAD4 expressed in Escherichia coli Rosetta cells; how it was run: as §1
# [8] = target: T1, Protein-arginine deiminase type-2 (Homo sapiens, UniProt Q9Y2J8); assay: Binding affinity to human PAD2 expressed in HEK293T cells assessed as protein occupancy preincubated for 15 mins followed by ionomycin addition measured after 1 hr in presence of CaCl2 by RIBFA probe based SDS-PAGE analysis; type: cell-based
# How it was run: (§2)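 Adherent HEK293T/PAD2 cells at 80–90% confluence in HBS with 2 mM CaCl₂ at 37 °C. Inhibitor (in DMSO) added for 15 min, then ionomycin (0.5 μM final) for 1 h. Cells washed and lysed in 1% Triton X-100. Lysate (2 μg/μL) labelled with RIBFA probe (2 μM) plus 2 mM CaCl₂ for 1 h at 37 °C. PAD2 occupancy expressed relative to DMSO control.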
# [9] = target: T1, Protein-arginine deiminase type-2; assay: Binding affinity to human PAD2 expressed in HEK293T cells assessed as protein occupancy at 25 uM preincubated for 15 mins followed by ionomycin addition measured after 1 hr in presence of CaCl2 by RIBFA probe based SDS-PAGE analysis relative to control; type: cell-based
# How it was run: as §2, with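 “37 °C. Gel resolved and fluorescence scanned (~546/579 nm). PAD2 occupancy” for “37 °C. PAD2 occupancy”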
# [10] = target: T1, Protein-arginine deiminase type-2; assay: Binding affinity to human PAD2 expressed in HEK293T cells assessed as decrease in histone H3 citrulination incubated for 3 hrs in presence of ionomycin/CaCl2 by SDS-PAGE analysis; type: cell-based
# How it was run: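 HEK293T stably overexpressing human PAD2, 4 × 10⁵ cells in HBS, given ionomycin (10 μM), CaCl₂ (1 mM) and varying inhibitor concentrations (1% DMSO) for 3 h. Lysed with 1% Triton X-100 and sonicated at 0 °C. 1 μg protein run on SDS-PAGE, western blotted with antibodies to histone H3 and to citrullinated H3 (Cit 2,8,17), and imaged on Licor. EC50 taken from CitH3 intensity.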
# [11] = Safety index, ratio of compound EC50 to BB-Cl-amide EC50 for cytotoxicity against HEK293T cells; type: cell-based, HEK-293T; conditions: human, read-out: Ratio EC50
# [12] = target: Protein-arginine deiminase type-4 (Homo sapiens) (UniProt Q9UM07); assay: Ratio of Kinact to Ki for recombinant full length N-terminal GST-tagged human PAD4 expressed in Escherichia coli Rosetta cells preincubated for 10 mins followed by BAEE substrate addition measured after 15 mins by COLDER assay
# How it was run: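 Enzyme at 2.0 μM (PAD1, PAD2, PAD4) or 5.0 μM (PAD3) incubated at 37 °C with various inhibitor concentrations in 50 mM HEPES, 10 mM CaCl₂, 2 mM DTT, pH 7.6. Timed aliquots moved into substrate mix: 10 mM BAEE, or 10 mM BAA for PAD3. Selectivity ratios taken from these values.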
# Homo sapiens [13] = species: Homo sapiens; assay: Selectivity ratio of Kinact/Ki for recombinant full length N-terminal GST-tagged human PAD4 expressed in Escherichia coli Rosetta cells to Kinact/Ki for recombinant human PAD2 expressed in Escherichia coli BL21(DE3)pLysS cells; how it was run: as §1
# Homo sapiens [14] = species: Homo sapiens; assay: Selectivity ratio of Kinact/Ki for recombinant His6-tagged PAD1 (unknown origin) to Kinact/Ki for recombinant human PAD2 expressed in Escherichia coli BL21(DE3)pLysS cells; how it was run: as §1
# Homo sapiens [15] = species: Homo sapiens; assay: Selectivity ratio of Kinact/Ki for recombinant His6-tagged PAD3 (unknown origin) to Kinact/Ki for recombinant human PAD2 expressed in Escherichia coli BL21(DE3)pLysS cells; how it was run: as §1
# T1 sequence (Q9Y2J8 whole entry): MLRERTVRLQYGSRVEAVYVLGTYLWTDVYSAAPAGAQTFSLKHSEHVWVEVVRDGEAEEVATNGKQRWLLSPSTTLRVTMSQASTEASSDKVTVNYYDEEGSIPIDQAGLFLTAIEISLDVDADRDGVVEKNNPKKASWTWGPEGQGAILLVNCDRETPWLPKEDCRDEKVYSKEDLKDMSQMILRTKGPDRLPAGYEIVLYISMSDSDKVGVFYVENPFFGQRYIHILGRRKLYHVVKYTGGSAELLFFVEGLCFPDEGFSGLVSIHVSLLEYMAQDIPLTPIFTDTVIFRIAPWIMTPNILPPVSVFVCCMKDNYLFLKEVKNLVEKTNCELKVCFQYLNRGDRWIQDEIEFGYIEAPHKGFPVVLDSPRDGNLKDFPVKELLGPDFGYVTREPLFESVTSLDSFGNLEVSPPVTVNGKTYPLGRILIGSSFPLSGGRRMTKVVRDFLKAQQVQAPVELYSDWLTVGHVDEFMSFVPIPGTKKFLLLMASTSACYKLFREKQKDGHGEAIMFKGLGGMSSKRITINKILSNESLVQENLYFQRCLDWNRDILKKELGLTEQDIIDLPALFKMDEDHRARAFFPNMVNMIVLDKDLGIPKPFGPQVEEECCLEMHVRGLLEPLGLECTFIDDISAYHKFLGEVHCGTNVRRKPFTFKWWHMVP
# Chain of Protein-arginine deiminase type-4 (Homo sapiens) (Q9UM07 whole entry): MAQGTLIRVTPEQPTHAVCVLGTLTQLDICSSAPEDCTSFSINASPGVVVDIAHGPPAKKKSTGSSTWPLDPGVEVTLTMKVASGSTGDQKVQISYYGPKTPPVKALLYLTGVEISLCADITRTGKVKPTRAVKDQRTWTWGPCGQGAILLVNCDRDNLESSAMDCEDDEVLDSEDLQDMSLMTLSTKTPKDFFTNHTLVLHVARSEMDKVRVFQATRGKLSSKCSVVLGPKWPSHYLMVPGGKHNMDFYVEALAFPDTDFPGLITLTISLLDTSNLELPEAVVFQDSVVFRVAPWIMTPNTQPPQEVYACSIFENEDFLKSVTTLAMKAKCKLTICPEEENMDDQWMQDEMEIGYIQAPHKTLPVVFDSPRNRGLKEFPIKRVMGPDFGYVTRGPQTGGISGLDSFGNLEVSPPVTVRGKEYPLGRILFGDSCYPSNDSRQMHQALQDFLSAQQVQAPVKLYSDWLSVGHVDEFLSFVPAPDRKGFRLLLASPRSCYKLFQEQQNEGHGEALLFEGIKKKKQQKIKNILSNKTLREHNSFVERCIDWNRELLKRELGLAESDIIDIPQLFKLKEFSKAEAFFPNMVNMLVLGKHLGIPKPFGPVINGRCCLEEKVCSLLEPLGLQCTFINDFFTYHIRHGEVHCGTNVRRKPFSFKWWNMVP
Structure (SMILES),Selectivity ratio (Homo sapiens [3]),Selectivity ratio (Homo sapiens [4]),Selectivity ratio (Homo sapiens [5]),EC50 [8] [µM],Activity [9] [%],EC50 [10] [µM],Selectivity ratio (Homo sapiens [1]),Selectivity ratio (Homo sapiens [2]),Selectivity ratio (Homo sapiens [6]),Selectivity ratio (Homo sapiens [7]),selectivity ratio [11],also measured
CCN1Cc2cccc(C(=O)N[C@@H](CCCNC(=N)CF)c3nc4ccccc4n3CC)c2C1=O,,,,,,,33,2,1,19,,
CCOc1cccc2c1nc([C@H](CCCNC(=N)CF)NC(=O)c1cccc3c1C(=O)NC3)n2C,79,,,8.3,> 60,2.7,95,,1.2,65,> 30,
CCN1Cc2cccc(C(=O)N[C@@H](CCCNC(=N)CF)c3nc4ccccc4[nH]3)c2C1=O,,,,,,,,,,,,Selectivity ratio (Homo sapiens [13]): 1; Selectivity ratio (Homo sapiens [14]): 3.4; Selectivity ratio (Homo sapiens [15]): 1
CCN1Cc2cccc(C(=O)N[C@@H](CCCNC(=N)CF)c3nc4c(OC)cccc4n3C)c2C1=O,85,,,,< 37,,85,5,1,16,,
CCn1c([C@H](CCCNC(=N)CF)NC(=O)c2cccc3c2C(=O)NC3)nc2c(OC)cccc21,,,,7.6,> 60,2.4,32,,1,38,> 30,
N=C(CF)NCCC[C@H](NC(=O)c1ccccc1C(=O)O)c1nc2ccccc2[nH]1,,,,,,,,,,,,Selectivity ratio (Homo sapiens [13]): 16; Selectivity ratio (Homo sapiens [14]): 11; Selectivity ratio (Homo sapiens [15]): 4.3
N=C(CCl)NCCC[C@H](NC(=O)c1ccccc1C(=O)O)c1nc2ccccc2[nH]1,,,,,,,,,,,,Selectivity ratio (Homo sapiens [13]): 9; Selectivity ratio (Homo sapiens [14]): 8.3; Selectivity ratio (Homo sapiens [15]): 6.2
COc1cccc2c1nc([C@H](CCCNC(=N)CF)NC(=O)c1cccc3c1C(=O)N(C)C3)n2C,106,30,1.1,,< 37,,,,,,,

# The next lines start with results.
Selectivity ratio (Homo sapiens [3]),Selectivity ratio (Homo sapiens [4]),Selectivity ratio (Homo sapiens [5]),EC50 [8] [µM],Activity [9] [%],EC50 [10] [µM],Structure (SMILES),Selectivity ratio (Homo sapiens [1]),Selectivity ratio (Homo sapiens [2]),Selectivity ratio (Homo sapiens [6]),Selectivity ratio (Homo sapiens [7]),selectivity ratio [11],also measured
56,37,1.7,,,,CCn1c([C@H](CCCNC(=N)CF)NC(=O)c2cccc3c2C(=O)NC3)nc2ccccc21,33,2,,,,
47,29,3.2,9.5,> 60,0.4,COc1cccc2c1nc([C@H](CCCNC(=N)CF)NC(=O)c1cccc3c1C(=O)NC3)n2C,15,1.6,,,> 30,
,,,20.6,,,N=C(CF)NCCC[C@H](NC(=O)c1ccc(-c2ccccc2)cc1)c1nc2ccccc2[nH]1,,,,,,Ratio [12]: 3750 M⁻¹ min⁻¹
114,121,1.2,5.9,> 60,2.1,COc1ccc2c(c1)nc([C@H](CCCNC(=N)CF)NC(=O)c1cccc3c1C(=O)NC3)n2C,,,,,> 30,
